{
  "source": "ChEMBL document CHEMBL1275502",
  "about": "“Establishing in vitro-in vivo correlations for Aspergillus fumigatus: the challenge of azoles versus echinocandins” (2008)",
  "key": {"Aspergillus fumigatus [1]": {"tested_on": "Aspergillus fumigatus", "experiment": "Antimicrobial activity against Aspergillus fumigatus isolate DK infected in NMRI mouse assessed as survival rate at 5 mg/kg, po", "type": "functional", "procedure,_shortened": "(§1)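 NMRI mice (26 to 30 g) immunosuppressed with cyclophosphamide i.p., 200 mg/kg day −3 and 100 mg/kg day 0. Challenged i.v. on day 0 with 1.5 × 10⁵ CFU in groups of 10 to 13. Dosed in 0.25 ml on days 1 to 4 and 7 to 10: caspofungin i.p., posaconazole orally, or glucose i.p. as control. Scored daily. Survivors killed day 11. AT isolate run in two experiments.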"}, "Aspergillus fumigatus [2]": {"tested_on": "Aspergillus fumigatus", "experiment": "Antimicrobial activity against Aspergillus fumigatus isolate DK infected in NMRI mouse assessed as survival rate at 20 mg/kg, po", "type": "functional", "procedure,_shortened": "as §1"}, "Aspergillus fumigatus [3]": {"tested_on": "Aspergillus fumigatus", "experiment": "Antimicrobial activity against Aspergillus fumigatus isolate AT infected in NMRI mouse assessed as survival rate at 5 mg/kg, po", "type": "functional", "procedure,_shortened": "as §1"}, "Aspergillus fumigatus [4]": {"tested_on": "Aspergillus fumigatus", "experiment": "Antimicrobial activity against Aspergillus fumigatus isolate AT infected in NMRI mouse assessed as survival rate at 20 mg/kg, po", "type": "functional", "procedure,_shortened": "as §1"}, "Aspergillus fumigatus [5]": {"tested_on": "Aspergillus fumigatus", "experiment": "Antimicrobial activity against Aspergillus fumigatus isolate DK by microdilution method", "type": "functional", "conditions": "read-out: MEC", "procedure,_shortened": "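Broth microdilution by the EUCAST method for spore-forming moulds (C. krusei ATCC 6258 control), also a modified EUCAST version with 5 × 10⁴ cells/ml inoculum. Spore-inoculated plates incubated at 35°C for 24 to 48 h, read visually and spectrophotometrically. Azole MIC = lowest dilution giving no growth, ignoring single surface colonies. Echinocandin MEC = lowest concentration giving aberrant growth.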"}, "Aspergillus fumigatus [6]": {"tested_on": "Aspergillus fumigatus", "experiment": "Antimicrobial activity against Aspergillus fumigatus isolate DK by Etest method", "type": "functional", "procedure,_shortened": "(§2)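 Etest on RPMI 1640-2% glucose agar plates, run per the manufacturer's recommendations. Caspofungin Etest end point read after 2 days of incubation.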"}, "Aspergillus fumigatus [7]": {"tested_on": "Aspergillus fumigatus", "experiment": "Antimicrobial activity against Aspergillus fumigatus isolate DK infected in NMRI mouse assessed as survival rate at 2.25 mg/kg, ip", "type": "functional", "conditions": "route intraperitoneal", "procedure,_shortened": "as §1"}, "Aspergillus fumigatus [8]": {"tested_on": "Aspergillus fumigatus", "experiment": "Antimicrobial activity against Aspergillus fumigatus isolate AT by Etest method", "type": "functional, organism-based", "procedure,_shortened": "as §2"}, "Aspergillus fumigatus [9]": {"tested_on": "Aspergillus fumigatus", "experiment": "Antimicrobial activity against Aspergillus fumigatus isolate AT assessed as partial growth inhibition by microdilution method", "type": "functional, organism-based", "procedure,_shortened": "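Broth microdilution MEC by EUCAST and CLSI methods (one lab used a modified EUCAST inoculum of 5 × 10⁴ cells/ml). Plates inoculated with spores and incubated at 35°C for 24 to 48 h. MEC taken as the lowest concentration giving aberrant growth, read by light microscopy.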"}, "Aspergillus fumigatus [10]": {"tested_on": "Aspergillus fumigatus", "experiment": "Antimicrobial activity against Aspergillus fumigatus isolate AT infected in NMRI mouse assessed as survival rate at 2.25 mg/kg, ip", "type": "functional", "conditions": "route intraperitoneal", "procedure,_shortened": "as §1"}, "Aspergillus fumigatus [11]": {"tested_on": "Aspergillus fumigatus", "experiment": "Antimicrobial activity against Aspergillus fumigatus isolate A29 by Etest method", "type": "functional"}, "Aspergillus fumigatus [12]": {"tested_on": "Aspergillus fumigatus", "experiment": "Antimicrobial activity against Aspergillus fumigatus isolate AT assessed as amount of mannose in the alkali-insoluble fraction at 0.04 ug/ml", "type": "functional", "procedure,_shortened": "(§3)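 Mycelia pretreated by culture with 0.04 μg/ml caspofungin. Cell wall boiled twice in Tris-EDTA-SDS-mercaptoethanol, then alkali-fractionated twice (1 M NaOH/0.05 M NaBH₄, 70°C). Alkali-insoluble fraction (100 μg) digested overnight at 37°C with recombinant endo-β(1,3)-glucanase LamA in pH 6.0 acetate buffer. Read by HPAEC and reducing-sugar assay; hexoses by GC with meso-inositol internal standard. Pretreated values are means of two samples.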"}, "Aspergillus fumigatus [13]": {"tested_on": "Aspergillus fumigatus", "experiment": "Antimicrobial activity against Aspergillus fumigatus isolate AT assessed as amount of glucose in the alkali-insoluble fraction at 0.04 ug/ml", "type": "functional", "procedure,_shortened": "as §3"}, "Aspergillus fumigatus [14]": {"tested_on": "Aspergillus fumigatus", "experiment": "Antimicrobial activity against Aspergillus fumigatus isolate AT assessed as amount of galactose in the alkali-insoluble fraction at 0.04 ug/ml", "type": "functional", "procedure,_shortened": "as §3"}, "Aspergillus fumigatus [15]": {"tested_on": "Aspergillus fumigatus", "experiment": "Antimicrobial activity against Aspergillus fumigatus isolate AT assessed as amount of beta-(1,3)-glucan at 0.04 ug/ml", "type": "functional", "procedure,_shortened": "as §3"}, "Aspergillus fumigatus [16]": {"tested_on": "Aspergillus fumigatus", "experiment": "Ratio of FKS1 expression in Aspergillus fumigatus isolate AT to PMA1 expression in Aspergillus fumigatus ATCC 13073 at 0.25 ug/ml by RT-PCR", "type": "functional", "procedure,_shortened": "(§4)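 Strains grown 24 h at 37°C with shaking (150 rpm) in RPMI 1640, with and without 0.25 μg/ml caspofungin. FKS1 transcript measured by real-time PCR, normalised to housekeeping genes (BTU, PMA1). Reported as the expression ratio of AT isolate to each reference strain.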"}, "Aspergillus fumigatus [17]": {"tested_on": "Aspergillus fumigatus", "experiment": "Ratio of FKS1 expression in Aspergillus fumigatus isolate AT to BTU expression in Aspergillus fumigatus ATCC 13073 at 0.25 ug/ml by RT-PCR", "type": "functional", "procedure,_shortened": "as §4"}, "Aspergillus fumigatus [18]": {"tested_on": "Aspergillus fumigatus", "experiment": "Ratio of FKS1 expression in Aspergillus fumigatus isolate AT to PMA1 expression in Aspergillus fumigatus 293 at 0.25 ug/ml by RT-PCR", "type": "functional", "procedure,_shortened": "as §4"}, "Aspergillus fumigatus [19]": {"tested_on": "Aspergillus fumigatus", "experiment": "Ratio of FKS1 expression in Aspergillus fumigatus isolate AT to BTU expression in Aspergillus fumigatus 293 at 0.25 ug/ml by RT-PCR", "type": "functional", "procedure,_shortened": "as §4"}, "Aspergillus fumigatus [20]": {"tested_on": "Aspergillus fumigatus", "experiment": "Antimicrobial activity against Aspergillus fumigatus isolate AT assessed as FKS1 expression by RT-PCR relative to control", "type": "functional, organism-based", "procedure,_shortened": "as §4"}, "Aspergillus fumigatus [21]": {"tested_on": "Aspergillus fumigatus", "experiment": "Antimicrobial activity against Aspergillus fumigatus isolate AT infected in NMRI mouse assessed as reduction in galactomannan index relative to control", "type": "functional, organism-based", "procedure,_shortened": "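Mice (NMRI) immunosuppressed with cyclophosphamide i.p. (200 mg/kg day −3, 100 mg/kg day 0). Challenged i.v. on day 0 with 1.5 × 10⁵ CFU. Treated on days 1–4 and 7–10 with caspofungin i.p. 2.25 mg/kg, posaconazole orally 5 or 20 mg/kg, or glucose i.p. (controls). Serum galactomannan index measured by Platelia ELISA on day 11 in survivors.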"}},
  "note": "The source made the active and inactive calls. The calls are words filed in the database; no cut-off is given here.",
  "data": [
    {"smiles": "CC[C@@H]([C@H](C)O)n1ncn(-c2ccc(N3CCN(c4ccc(OC[C@@H]5CO[C@@](Cn6cncn6)(c6ccc(F)cc6F)C5)cc4)CC3)cc2)c1=O", "note": "[POSACONAZOLE]", "values": [
      {"measurement": "survival at 5 mg/kg", "setting": "Aspergillus fumigatus [1]", "value": 16.7, "unit": "%"},
      {"measurement": "survival at 20 mg/kg", "setting": "Aspergillus fumigatus [2]", "value": 25, "unit": "%"},
      {"measurement": "survival at 5 mg/kg", "setting": "Aspergillus fumigatus [3]", "value": 70, "unit": "%"},
      {"measurement": "survival at 20 mg/kg", "setting": "Aspergillus fumigatus [4]", "value": 75, "unit": "%"}
    ]},
    {"smiles": "CC[C@H](C)C[C@H](C)CCCCCCCCC(=O)N[C@H]1C[C@@H](O)[C@@H](NCCN)NC(=O)[C@@H]2[C@@H](O)CCN2C(=O)[C@H]([C@H](O)CCN)NC(=O)[C@H]([C@H](O)[C@@H](O)c2ccc(O)cc2)NC(=O)[C@@H]2C[C@@H](O)CN2C(=O)[C@H]([C@@H](C)O)NC1=O", "note": "[CASPOFUNGIN]", "values": [
      {"measurement": "minimal effective concentration", "setting": "Aspergillus fumigatus [5]", "value": 0.25, "unit": "µg/mL"},
      {"measurement": "Activity", "setting": "Aspergillus fumigatus [6]", "value": 0.125, "unit": "µg/mL"},
      {"measurement": "survival at 2.25 mg/kg", "setting": "Aspergillus fumigatus [7]", "value": 100, "unit": "%"},
      {"measurement": "Activity", "setting": "Aspergillus fumigatus [8]", "value": "inactive"},
      {"measurement": "Activity", "setting": "Aspergillus fumigatus [9]", "value": "Active"},
      {"measurement": "survival at 2.25 mg/kg", "setting": "Aspergillus fumigatus [10]", "value": 25, "unit": "%"},
      {"measurement": "MIC", "setting": "Aspergillus fumigatus [11]", "value": 0.094, "unit": "µg/mL"},
      {"measurement": "minimal effective concentration", "setting": "Aspergillus fumigatus [11]; in the assay text read “by microdilution method” for “by Etest method”, read-out: MEC", "value": 0.04, "unit": "µg/mL"},
      {"measurement": "Activity", "setting": "Aspergillus fumigatus [12]", "value": 10, "unit": "%"},
      {"measurement": "Activity", "setting": "Aspergillus fumigatus [13]", "value": 74, "unit": "%"},
      {"measurement": "Activity", "setting": "Aspergillus fumigatus [14]", "value": 16, "unit": "%"},
      {"measurement": "Activity", "setting": "Aspergillus fumigatus [15]", "value": 81, "unit": "%"},
      {"measurement": "Ratio", "setting": "Aspergillus fumigatus [16]", "value": 3.5},
      {"measurement": "Ratio", "setting": "Aspergillus fumigatus [17]", "value": 3.41},
      {"measurement": "Ratio", "setting": "Aspergillus fumigatus [18]", "value": 2.9},
      {"measurement": "Ratio", "setting": "Aspergillus fumigatus [19]", "value": 2.78},
      {"measurement": "Activity", "setting": "Aspergillus fumigatus [20]", "value": "inactive"},
      {"measurement": "Activity", "setting": "Aspergillus fumigatus [21]", "value": "Active"}
    ]}
  ]
}
